# An excerpt weighted towards active compounds, which were near 3.1% of everything screened.
# ADAM10 inh: inhibits human ADAM10; O14672; recombinant ADAM10, EDANS/DABCYL FRET peptide cleavage, 3 h; inhibition, % at 7 µM; 370,000 compounds, 0.62% hits;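 active means inhibition above a per-campaign cutoff equal to the mean of compounds falling between control-based bounds plus 3 SD, cut at about 20% in these data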;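 further: 0% = DMSO wells while the 100% control is not disclosed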
# aDG glyco up: increases alpha dystroglycan glycosylation; 360,000 compounds, 0.22% hits; Pro5-aDG cells, alpha-DG glycosylation AlphaScreen (IIH6); 0% Pro5, 100% B10-LARGE cell signal; activation, % at 10 µM;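 active means activation of at least 8% versus controls, or a plate z-score of at least 8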;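 further: Pro5 are CHO cells carrying HIG-tagged alpha-DG that lacks glycosylation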
# Hep lipid drop: modulators of hepatic lipid droplet formation | AML12 mouse hepatocytes, oleate lipid droplets, BODIPY imaging | inhibition, % at 6.5 µM | 240,000 compounds, 0.4% hits | AID 1656;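 active means lipid droplet intensity inhibited by at least 50%, with more than 500 cells counted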
#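 System: AML12 hepatocytes (mouse). Probe or stimulus: oleic acid at 100 µM to induce lipid droplet formation. Times: overnight treatment with compound plus oleate. Detection: Image-based BODIPY and DAPI two-channel analysis. Evaluation: percent inhibition of filter-corrected integrated lipid droplet intensity per well.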
# ADAM17 inh: ADAM17 inhibition, QFRET primary screen. recombinant ADAM17, EDANS/DABCYL FRET peptide cleavage. P78536. 370,000 compounds, 0.83% hits. inhibition, % at 6.95 µM;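 active means inhibition above the mean of compounds lying between control limits plus 3 SD, set per campaign, cut at about 8.5% in these data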;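 further: 0% = DMSO-only wells as the low control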
# Target sequence (P78536 215-824 limits assumed): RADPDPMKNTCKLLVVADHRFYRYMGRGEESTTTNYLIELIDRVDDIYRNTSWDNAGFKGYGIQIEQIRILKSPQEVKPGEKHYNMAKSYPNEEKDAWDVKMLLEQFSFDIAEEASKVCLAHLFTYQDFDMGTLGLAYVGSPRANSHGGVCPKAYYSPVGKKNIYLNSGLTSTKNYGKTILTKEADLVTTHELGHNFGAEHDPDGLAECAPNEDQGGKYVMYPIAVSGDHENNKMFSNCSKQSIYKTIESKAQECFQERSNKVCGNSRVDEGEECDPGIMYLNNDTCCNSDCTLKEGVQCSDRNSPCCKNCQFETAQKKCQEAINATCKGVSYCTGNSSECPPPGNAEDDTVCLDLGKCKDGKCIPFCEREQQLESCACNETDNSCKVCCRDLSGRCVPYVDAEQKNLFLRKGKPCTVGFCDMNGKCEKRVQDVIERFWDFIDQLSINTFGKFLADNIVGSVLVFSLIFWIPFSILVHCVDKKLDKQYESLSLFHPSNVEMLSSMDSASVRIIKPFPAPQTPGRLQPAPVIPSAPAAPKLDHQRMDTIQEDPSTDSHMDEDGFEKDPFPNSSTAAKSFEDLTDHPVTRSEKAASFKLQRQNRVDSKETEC
# V-ATPase pH: alters yeast V-ATPase proton transport; 350,000 compounds, 0.37% hits; response, % at 10 µM; S. cerevisiae, pHLuorin cytosolic pH fluorescence; in the data active means response mostly above about 7.3%, no sharp cut-off; inactive means mostly below about 5.4%; further: actives read high
# MPTP block: blocks calcium-induced mitochondrial swelling; isolated mouse mitochondria, Ca2+ swelling absorbance, 30 min; inhibition, % at 10 µM; 360,000 compounds, 1.4% hits;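 active means inhibition of 50% or more, scaled per plate between neutral and stimulator controls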;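 further: 0% = DMSO wells given calcium and 100% = 1 mM EGTA wells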
# MPTP counter: mitochondrial membrane potential, counter-screen; shares compounds with MPTP block; isolated mitochondria, Rhodamine 123 fluorescence; inhibition, % at 10 µM; 5,000 compounds, 78% hits; AID 624504; in the data active means inhibition above about 22%;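 further: 0% = DMSO vehicle and 100% = positive control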
# MPTP abs DR: dose response confirmation of mitochondrial permeability transition pore inhibitors; shares compounds with MPTP block; isolated mitochondria swelling, absorbance; IC50, µM; 780 compounds, 58% hits; in the data active means IC50 below about 20 µM
# MPTP cs DR: MPTP inhibitor counter-screen activity, dose response; shares compounds with MPTP block; isolated mitochondria counterscreen, fluorescence read-out; IC50, µM; 780 compounds, 49% hits; AID 651564; in the data active means IC50 below about 80 µM
# aDG glyco conf: alpha-DG glycosylation activation, confirmation; Pro5-aDG cells, IIH6 AlphaLISA; scaled to LARGE-overexpressing B10 cells as 100%; activation, % at 10 µM (by protocol); 600 compounds, 17% hits; AID 651671; shares compounds with aDG glyco up;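 active means activation of at least 7% in one or more replicates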;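 further: cells exposed to compound for two days before detection; 0% = DMSO-treated Pro5 cells and 100% = DMSO-treated B10-LARGE cells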
# ADAM10 confirm: human ADAM10 inhibition, confirmation | shares compounds with ADAM10 inh | ADAM10 QFRET peptide cleavage, EDANS fluorescence | inhibition, % at 6.95 µM | 2,100 compounds, 1% hits;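 active means inhibition above about 20% chosen separately for each screening run, limit read from the data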;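 further: 0% = DMSO wells and 100% = marimastat wells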
# ADAM17 counter: ADAM17 inhibition, counter-screen for ADAM10 exosite hits. shares compounds with ADAM10 inh. ADAM17 QFRET peptide cleavage, EDANS fluorescence. inhibition, % at 6.95 µM. 2,100 compounds, 0.5% hits. AID 743214;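 active means mean triplicate inhibition above the solvent-only control wells' mean plus 3 SD, cut at about 12% in these data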;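 further: 0% = DMSO wells and 100% = marimastat wells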
# * hit, by the source's call; i = inactive; . = not tested or not shown.
SMILES,ADAM10 inh,aDG glyco up,Hep lipid drop,ADAM17 inh,V-ATPase pH,MPTP block,MPTP counter,ADAM10 confirm,ADAM17 counter,others
Nc1c2c(nc3sc4c(c13)CCCC4)CCCCCC2,11,1,-3,-1,0,86*,103*,.,.,
Cc1cccnc1CN1CCN(C(=O)CCc2nnc(CCc3ccccc3)o2)CC1,-5,0,-9,-4,-1,-5,.,.,.,
COc1ccccc1NS(=O)(=O)c1cccc(NC(=O)Nc2ccc(Cl)cc2)c1,56*,5,-6,26*,-2,83*,72*,12,3,
Nc1c(C(=O)N2CCOCC2)cnn1Cc1ccccc1,0,.,.,-3,.,.,.,.,.,
Cc1cc(NC(=O)CSc2nc3ccccc3cc2C#N)no1,-2,0,16,-1,-2,-1,.,.,.,
COc1ccc(/C=N/Nc2cc(N3CCCC3)nc(N3CCCC3)n2)cc1,65*,0,-20,0,3,77*,82*,-42,-17,
N#CNC(=Nc1cccc(F)c1)SCc1ccccc1F,23*,1,35,4,0,77*,91*,0,0,
COc1ccccc1C(=O)Nc1ccc(S(=O)(=O)N2CCc3ccccc32)cc1,6,0,6,3,3,2,.,.,.,
CC(C)Oc1ccc(C(=O)Nc2ccc([N+](=O)[O-])cc2)cc1,7,0,18,-3,-4,23,.,.,.,
O=C(NC1CCCCN(Cc2cccc(C(F)(F)F)c2)C1=O)c1cccc([N+](=O)[O-])c1 (stereo unspecified),5,.,.,-5,.,.,.,.,.,
CN(c1ccccc1)S(=O)(=O)c1ccc(NC(=O)c2ccc(F)cc2)cc1,21*,0,.,7,-3,58*,61*,3,1,
COc1ccc(C)c2sc(N(CCCN(C)C)C(=O)c3ccc(S(=O)(=O)N4CCc5ccccc5C4)cc3)nc12,31*,0,.,-9,-5,96*,-18,21*,11,
COc1ccc(NS(=O)(=O)c2ccc(N3CCOCC3)c(NC(=O)C(C)C)c2)cc1,-4,0,8,-4,-2,76*,55*,.,.,
Cn1c(CC(=O)Nc2ccc(F)cc2)c(Sc2ccccc2)c2ccccc21,3,0,14,-2,-1,37,.,.,.,
COc1ccc(CCNC(=O)Nc2cccc([N+](=O)[O-])c2)cc1,8,0,0,-1,-1,85*,83*,.,.,
Nc1nc(Cl)cc(N2CCC(c3cc(-c4ccc(Cl)cc4)n[nH]3)CC2)n1,32*,2,.,6,3,98*,90*,5,2,
CCCn1nc([N+](=O)[O-])c(C(C#N)c2nc3ccccc3o2)c(Cl)c1=O (stereo unspecified),21*,0,-6,7,1,101*,50*,2,0,
Cc1ccccc1CN1CCCCC(NC(=O)c2ccc(Br)cc2)C1=O (stereo unspecified),4,.,.,3,.,.,.,.,.,
O=C(COc1ccc(-c2ccccc2)cc1)Nc1cccnc1,-1,4.6*,.,2,0,87*,102*,.,.,aDG glyco conf=-1
CCOc1ccccc1NC(=O)C(OC(=O)c1ccccc1NS(=O)(=O)c1cccs1)c1ccccc1 (stereo unspecified),10,1,-16,6,1,0,.,.,.,
CC(C)(C)N(Cc1cn(Cc2ccccc2)nn1)S(=O)(=O)c1ccccc1Br,9,.,.,6,.,.,.,.,.,
O=C(NNC(=S)Nc1ccc(Cl)cc1Cl)c1ccncc1,21*,0,1,7,-1,63*,15,3,0,MPTP abs DR=i;MPTP cs DR=42*
O=C(CCc1ccccc1)NC(NC(=S)Nc1cccc(Cl)c1)C(Cl)(Cl)Cl (stereo unspecified),-16,7.2*,5,-5,-2,94*,78*,.,.,aDG glyco conf=0
Cc1ccc(Cl)cc1NS(=O)(=O)c1ccccc1,-1,0,.,-1,2,0,.,.,.,
COC(=O)[C@]12C[C@H](CC(=O)NCCc3ccccc3OC)C(=O)N(CCc3ccc(OC)c(OC)c3)C1=C[C@H](C(C)(C)C)O[C@@H]2C,13,.,.,7,.,.,.,.,.,
SMILES,ADAM10 inh,aDG glyco up,Hep lipid drop,ADAM17 inh,V-ATPase pH,MPTP block,MPTP counter,ADAM10 confirm,ADAM17 counter,others
Nc1ccc(C23CC4CC(CC(CO)(C4)C2)C3)cc1,3,0,.,-1,7,-1,.,.,.,
Cc1ccc(C(=O)NNC(=O)C2CCN(S(=O)(=O)c3ccc(C)cc3)CC2)cc1,7,0,0,6,2,1,.,.,.,
CCCN1CC(=O)N2[C@H](C[C@@]3(n4ccc5ccccc54)c4ccccc4N(S(=O)(=O)c4ccccc4)[C@@H]23)C1=O,6,.,.,4,.,.,.,.,.,
COc1ccccc1NC(=O)Cc1csc(NC(=S)Nc2ccc(C)cc2)n1,33*,0,.,4,4,72*,75*,6,2,
COc1ccc(NC(=O)c2cc(-c3ccccc3O)n[nH]2)cc1Cl,-1,0,-31,1,2,3,.,.,.,
CCOc1cc(C)c(-c2onc(C(F)(F)F)c2-c2csc(C)n2)c(O)c1,22*,0,.,6,-4,70*,83*,3,1,
Nc1[nH]c2cc(C(F)(F)F)ccc2c1C(=O)NCc1ccc(F)cc1,0,.,.,-3,.,.,.,.,.,
Cc1ccc(NC(=S)NNC(=O)c2ccc(N3CCOCC3)c([N+](=O)[O-])c2)cc1Cl,21*,0,27,7,-4,88*,56*,4,0,
CCn1nnc(NC(=O)Cc2ccc(Cl)cc2)n1,2,0,-10,0,-1,0,.,.,.,
COc1ccc2nc(N3C(=O)/C(=C/c4ccc(Cl)cc4)NC3=S)sc2c1,-2,0,-2,-2,1,95*,3,.,.,
COC(=O)[C@]12C[C@H](CC(=O)NCc3ccccc3)C(=O)N(Cc3ccc(Cl)cc3Cl)C1=C[C@H](C(C)C)O[C@@H]2C1CC1,9,.,.,0,.,.,.,.,.,
COc1nc(Nc2ccc(O)cc2)nc(OC(C(F)(F)F)C(F)(F)F)n1,7,0,-22,2,-3,1,.,.,.,

# Assay outcomes: PubChem BioAssay, several laboratories
